In ChEMBL document CHEMBL5058577, “EUbOPEN Chemogenomics Library 2 (Multiplex)” (2022):

System: U2OS
Experiment: Multiplex assay against U2OS
Assay type: toxicity, cell-based
Settings: human
Outline: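 Phenotypes for tubulin, mitochondrial mass and membrane permeability are expressed as per cents of healthy-nucleus cells. Cells were stained live at seeding with Hoechst33342, BioTracker Green Microtubule Cytoskeleton Dye, MitoTracker Red and Annexin V Alexa Fluor 680, then imaged after compound addition on a CQ1 microscope at 37°C and 5% CO2. Machine-learning gating in CellPathfinder separated Hoechst high-intensity objects from normal cells, divided normal cells by nuclear state (healthy, pyknosed, fragmented) and divided pyknosed cells into mitotic or apoptotic.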

[1] = 12 h, 1 µM, compound concentration 1 uM, replicate 1
[2] = 12 h, 1 µM, compound concentration 1 uM, replicate 2
[3] = 12 h, 10 µM, compound concentration 10 uM, replicate 1
[4] = 12 h, 10 µM, compound concentration 10 uM, replicate 2
[5] = 24 h, 1 µM, compound concentration 1 uM, replicate 1
[6] = 24 h, 1 µM, compound concentration 1 uM, replicate 2
[7] = 24 h, 10 µM, compound concentration 10 uM, replicate 1
[8] = 24 h, 10 µM, compound concentration 10 uM, replicate 2
[9] = 48 h, 1 µM, compound concentration 1 uM, replicate 1
[10] = 48 h, 1 µM, compound concentration 1 uM, replicate 2
[11] = 48 h, 10 µM, compound concentration 10 uM, replicate 1
[12] = 48 h, 10 µM, compound concentration 10 uM, replicate 2

With `CC(=O)Nc1cccc2c1c(Sc1ccc(Cl)cc1)c(C)n2CC(=O)O` [AZD1981] as the compound, how does the “Population Apoptotic (%)” value [1] read?
The value was 68%.

And the “Population Fragmented Nuclei (%)” value [1]?
Its value is 24%.

What about the “Population Healthy Nuclei (%)” value [1] of the same compound?
Its value is 68%.

What about the “Population Hoechst High Intensity Objects (%)” value [1] of the same compound?
Its value is 3%.

And the “Population Membrane Permeable-Phenotype (%)” value [1]?
The value was 3%.

What about the “Population Mitochondria Different-Phenotype (%)” value [1] of the same compound?
Its value is 0%.

And the “Population Mitotic Cells (%)” value [1]?
The value was 31%.

And the “Population Normal (%)” value [1]?
The value was 96%.

What about the “Population Pyknosed Nuclei (%)” value [1] of the same compound?
The value was 6%.

And the “Population Tubulin-Different-Phenotype (%)” value [1]?
Its value is 2%.

What about the “Total Cell Count” value [1] of the same compound?
The value was 253.

What about the “Population Apoptotic (%)” value [2] of the same compound?
The value was 83%.

And the “Population Fragmented Nuclei (%)” value [2]?
The value was 16%.

What about the “Population Healthy Nuclei (%)” value [2] of the same compound?
Its value is 76%.

What about the “Population Hoechst High Intensity Objects (%)” value [2] of the same compound?
The value was 1%.

And the “Population Membrane Permeable-Phenotype (%)” value [2]?
Its value is 6%.

What about the “Population Mitochondria Different-Phenotype (%)” value [2] of the same compound?
Its value is 1%.

What about the “Population Mitotic Cells (%)” value [2] of the same compound?
Its value is 16%.

What about the “Population Normal (%)” value [2] of the same compound?
The value was 98%.

What about the “Population Pyknosed Nuclei (%)” value [2] of the same compound?
Its value is 7%.

What about the “Population Tubulin-Different-Phenotype (%)” value [2] of the same compound?
Its value is 3%.

And the “Total Cell Count” value [2]?
The value was 82.

And the “Population Apoptotic (%)” value [3]?
The value was 83%.

What about the “Population Fragmented Nuclei (%)” value [3] of the same compound?
The value was 25%.

And the “Population Healthy Nuclei (%)” value [3]?
The value was 66%.

And the “Population Hoechst High Intensity Objects (%)” value [3]?
The value was 2%.

And the “Population Membrane Permeable-Phenotype (%)” value [3]?
Its value is 8%.

And the “Population Mitochondria Different-Phenotype (%)” value [3]?
Its value is 0%.

What about the “Population Mitotic Cells (%)” value [3] of the same compound?
The value was 16%.

What about the “Population Normal (%)” value [3] of the same compound?
Its value is 97%.

And the “Population Pyknosed Nuclei (%)” value [3]?
Its value is 7%.

And the “Population Tubulin-Different-Phenotype (%)” value [3]?
Its value is 1%.

And the “Total Cell Count” value [3]?
Its value is 231.

And the “Population Apoptotic (%)” value [4]?
Its value is 80%.

What about the “Population Fragmented Nuclei (%)” value [4] of the same compound?
The value was 19%.

What about the “Population Healthy Nuclei (%)” value [4] of the same compound?
The value was 76%.

And the “Population Hoechst High Intensity Objects (%)” value [4]?
The value was 3%.

What about the “Population Membrane Permeable-Phenotype (%)” value [4] of the same compound?
The value was 10%.

What about the “Population Mitochondria Different-Phenotype (%)” value [4] of the same compound?
The value was 3%.

And the “Population Mitotic Cells (%)” value [4]?
Its value is 20%.

And the “Population Normal (%)” value [4]?
The value was 96%.

And the “Population Pyknosed Nuclei (%)” value [4]?
Its value is 4%.

What about the “Population Tubulin-Different-Phenotype (%)” value [4] of the same compound?
The value was 5%.

And the “Total Cell Count” value [4]?
Its value is 122.

What about the “Population Apoptotic (%)” value [5] of the same compound?
The value was 91%.

What about the “Population Fragmented Nuclei (%)” value [5] of the same compound?
Its value is 25%.

What about the “Population Healthy Nuclei (%)” value [5] of the same compound?
Its value is 66%.

What about the “Population Hoechst High Intensity Objects (%)” value [5] of the same compound?
The value was 2%.

What about the “Population Membrane Permeable-Phenotype (%)” value [5] of the same compound?
Its value is 5%.

What about the “Population Mitochondria Different-Phenotype (%)” value [5] of the same compound?
Its value is 1%.

And the “Population Mitotic Cells (%)” value [5]?
The value was 8%.

And the “Population Normal (%)” value [5]?
Its value is 97%.

And the “Population Pyknosed Nuclei (%)” value [5]?
Its value is 8%.

And the “Population Tubulin-Different-Phenotype (%)” value [5]?
The value was 3%.

And the “Total Cell Count” value [5]?
The value was 289.

What about the “Population Apoptotic (%)” value [6] of the same compound?
Its value is 50%.

What about the “Population Fragmented Nuclei (%)” value [6] of the same compound?
The value was 16%.

What about the “Population Healthy Nuclei (%)” value [6] of the same compound?
Its value is 82%.

What about the “Population Hoechst High Intensity Objects (%)” value [6] of the same compound?
Its value is 0%.

What about the “Population Membrane Permeable-Phenotype (%)” value [6] of the same compound?
The value was 4%.

What about the “Population Mitochondria Different-Phenotype (%)” value [6] of the same compound?
Its value is 3%.

What about the “Population Mitotic Cells (%)” value [6] of the same compound?
The value was 50%.

What about the “Population Normal (%)” value [6] of the same compound?
The value was 100%.

And the “Population Pyknosed Nuclei (%)” value [6]?
The value was 1%.

And the “Population Tubulin-Different-Phenotype (%)” value [6]?
The value was 0%.

What about the “Total Cell Count” value [6] of the same compound?
Its value is 106.

What about the “Population Apoptotic (%)” value [7] of the same compound?
Its value is 88%.

And the “Population Fragmented Nuclei (%)” value [7]?
Its value is 23%.

And the “Population Healthy Nuclei (%)” value [7]?
The value was 66%.

What about the “Population Hoechst High Intensity Objects (%)” value [7] of the same compound?
Its value is 0%.

And the “Population Membrane Permeable-Phenotype (%)” value [7]?
Its value is 6%.

And the “Population Mitochondria Different-Phenotype (%)” value [7]?
The value was 2%.

What about the “Population Mitotic Cells (%)” value [7] of the same compound?
Its value is 11%.

What about the “Population Normal (%)” value [7] of the same compound?
Its value is 99%.

What about the “Population Pyknosed Nuclei (%)” value [7] of the same compound?
The value was 9%.

What about the “Population Tubulin-Different-Phenotype (%)” value [7] of the same compound?
Its value is 2%.

And the “Total Cell Count” value [7]?
Its value is 266.

And the “Population Apoptotic (%)” value [8]?
Its value is 100%.

And the “Population Fragmented Nuclei (%)” value [8]?
Its value is 14%.

What about the “Population Healthy Nuclei (%)” value [8] of the same compound?
The value was 77%.

And the “Population Membrane Permeable-Phenotype (%)” value [8]?
The value was 3%.

And the “Population Mitochondria Different-Phenotype (%)” value [8]?
Its value is 4%.

And the “Population Mitotic Cells (%)” value [8]?
Its value is 0%.

And the “Population Pyknosed Nuclei (%)” value [8]?
Its value is 8%.

And the “Population Tubulin-Different-Phenotype (%)” value [8]?
The value was 0%.

And the “Total Cell Count” value [8]?
The value was 125.

And the “Population Apoptotic (%)” value [9]?
Its value is 91%.

And the “Population Fragmented Nuclei (%)” value [9]?
Its value is 16%.

And the “Population Healthy Nuclei (%)” value [9]?
The value was 74%.

What about the “Population Hoechst High Intensity Objects (%)” value [9] of the same compound?
The value was 1%.

And the “Population Membrane Permeable-Phenotype (%)” value [9]?
The value was 6%.

And the “Population Mitochondria Different-Phenotype (%)” value [9]?
Its value is 2%.

And the “Population Mitotic Cells (%)” value [9]?
The value was 8%.

And the “Population Normal (%)” value [9]?
Its value is 98%.

And the “Population Pyknosed Nuclei (%)” value [9]?
The value was 9%.

What about the “Population Tubulin-Different-Phenotype (%)” value [9] of the same compound?
The value was 4%.

What about the “Total Cell Count” value [9] of the same compound?
The value was 375.

And the “Population Apoptotic (%)” value [10]?
The value was 81%.

What about the “Population Fragmented Nuclei (%)” value [10] of the same compound?
Its value is 9%.

What about the “Population Healthy Nuclei (%)” value [10] of the same compound?
Its value is 82%.

What about the “Population Hoechst High Intensity Objects (%)” value [10] of the same compound?
Its value is 3%.

What about the “Population Mitochondria Different-Phenotype (%)” value [10] of the same compound?
The value was 0%.

What about the “Population Mitotic Cells (%)” value [10] of the same compound?
Its value is 18%.

What about the “Population Normal (%)” value [10] of the same compound?
Its value is 96%.

What about the “Population Pyknosed Nuclei (%)” value [10] of the same compound?
The value was 7%.

And the “Population Tubulin-Different-Phenotype (%)” value [10]?
Its value is 1%.

What about the “Total Cell Count” value [10] of the same compound?
Its value is 144.

What about the “Population Apoptotic (%)” value [11] of the same compound?
The value was 100%.

And the “Population Fragmented Nuclei (%)” value [11]?
The value was 18%.

What about the “Population Healthy Nuclei (%)” value [11] of the same compound?
Its value is 75%.

And the “Population Hoechst High Intensity Objects (%)” value [11]?
The value was 2%.

What about the “Population Membrane Permeable-Phenotype (%)” value [11] of the same compound?
The value was 7%.

And the “Population Mitochondria Different-Phenotype (%)” value [11]?
The value was 2%.

And the “Population Mitotic Cells (%)” value [11]?
The value was 0%.

What about the “Population Normal (%)” value [11] of the same compound?
Its value is 97%.

And the “Population Pyknosed Nuclei (%)” value [11]?
The value was 5%.

And the “Population Tubulin-Different-Phenotype (%)” value [11]?
Its value is 4%.

And the “Total Cell Count” value [11]?
Its value is 366.

What about the “Population Apoptotic (%)” value [12] of the same compound?
Its value is 85%.

What about the “Population Fragmented Nuclei (%)” value [12] of the same compound?
The value was 14%.

What about the “Population Healthy Nuclei (%)” value [12] of the same compound?
The value was 73%.

And the “Population Hoechst High Intensity Objects (%)” value [12]?
Its value is 1%.

And the “Population Mitochondria Different-Phenotype (%)” value [12]?
The value was 4%.

What about the “Population Mitotic Cells (%)” value [12] of the same compound?
The value was 15%.

What about the “Population Normal (%)” value [12] of the same compound?
Its value is 98%.

What about the “Population Pyknosed Nuclei (%)” value [12] of the same compound?
The value was 11%.

What about the “Total Cell Count” value [12] of the same compound?
The value was 171.
